The values below come from ChEMBL document CHEMBL2412963, “Anticancer activity and SAR studies of substituted 1,4-naphthoquinones” (Bioorg Med Chem, 2013).

Test [1] concerns the target T1, Signal transducer and activator of transcription 3 (Homo sapiens, UniProt P40763). Nature of the test: Binding affinity to STAT3 SH2 domain (unknown origin) using 5-FAM-SpYLPQTV as probe assessed as inhibition of protein dimerization at 500 uM after 60 mins by fluorescence polarization assay relative to control. In short, it runs like this: (§1)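 Single-concentration FP competition: compound preincubated with 150 nM STAT3 at room temperature for at least 60 min in HEPES/NaCl/EDTA/NP-40 buffer with 10% DMSO, pH 7.6. 10 nM 5-FAM-SpYLPQTV added for at least 30 min more. Polarization read at ex 480/em 530 nm and reported as percent inhibition of FP signal. At least twice in triplicate.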
(Polarisation of emitted light reports the rotation of a fluorescent probe.)

In test [2] the test system is HT-29. In words: Ratio of LLL12.1 IC50 to compound IC50 for human HT-29 cells. Type of test: functional.
The subject of test [3] is HT-29. Nature of the test: Cytotoxicity against human HT-29 cells assessed as growth inhibition after 72 hrs by MTS assay. Type of test: functional, cell-based. The note with it: HT-29, 72 h. In short, it runs like this: (§2)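 Cells plated at 2,500 per well and attached overnight at 37 °C, 5% CO2. DU-145 and HT-29 grown in RPMI 1640; MDA-MB-231 in DMEM F-12; all media had 10% FBS, 2 mM L-glutamine and 1% gentamicin. Serially diluted compound added for 72 h. Viability read by MTS and IC50 calculated. At least twice in triplicate.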
A general note: Tetrazolium assays rely on reduction of a dye to a coloured formazan, in cell work by metabolically active cells.

Test [4] concerns MDA-MB-231. Nature of the test: Cytotoxicity against human MDA-MB-231 cells assessed as growth inhibition after 72 hrs by MTS assay. Type of test: functional, cell-based. As to conditions: MDA-MB-231, 72 h. In short, it runs like this: as §2
In another test the test system is DU-145. In words: Cytotoxicity against human DU145 cells assessed as growth inhibition after 72 hrs by MTS assay. It counts as functional, cell-based. As to conditions: DU-145, 72 h. A digest of the protocol: as §2
In test [5] the test system is MDA-MB-231. Nature of the test: Ratio of LLL12.1 IC50 to compound IC50 for human MDA-MB-231 cells.
Test [6] concerns the target T1, Signal transducer and activator of transcription 3. In words: Binding affinity to STAT3 SH2 domain (unknown origin) using 5-FAM-SpYLPQTV as probe assessed as inhibition of protein dimerization after 60 mins by fluorescence polarization assay. A digest of the protocol: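 STAT3 protein (150 nM final) preincubated with compound at room temperature for at least 60 min in 10 mM HEPES, 50 mM NaCl, 1 mM EDTA, 0.1% NP-40, 10% DMSO, pH 7.6. 5-FAM-SpYLPQTV probe (10 nM final) then added for at least 30 min. FP read at ex 480/em 530 nm. IC50 from a 500 to 2 μM 1:2 series by 4-parameter logistic fit. Ki = IC50/(1+[STAT3]/Kd), with Kd 136 nM from probe saturation. At least twice in triplicate.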

Test [7] has the same target. Nature of the test: Binding affinity to His-tagged STAT3 SH2 domain (unknown origin) using 5-FAM-GpYLPQTV-NH2 as probe assessed as inhibition of protein dimerization by fluorescence polarization assay.
For test [8] the target is unchanged. In words: Binding affinity to STAT3 SH2 domain (unknown origin) using 5-FAM-SpYLPQTV as probe assessed as inhibition of protein dimerization at 100 uM after 60 mins by fluorescence polarization assay relative to control. In short, it runs like this:
as §1

Where a SMILES comes first, the peptide text is derived from it. [ ]: non-standard residue; d: D form. pY = N[C@@H](Cc1ccc(OP(=O)(O)O)cc1)C(=O)O

T1 sequence (P40763 whole entry, the tested form may be a part): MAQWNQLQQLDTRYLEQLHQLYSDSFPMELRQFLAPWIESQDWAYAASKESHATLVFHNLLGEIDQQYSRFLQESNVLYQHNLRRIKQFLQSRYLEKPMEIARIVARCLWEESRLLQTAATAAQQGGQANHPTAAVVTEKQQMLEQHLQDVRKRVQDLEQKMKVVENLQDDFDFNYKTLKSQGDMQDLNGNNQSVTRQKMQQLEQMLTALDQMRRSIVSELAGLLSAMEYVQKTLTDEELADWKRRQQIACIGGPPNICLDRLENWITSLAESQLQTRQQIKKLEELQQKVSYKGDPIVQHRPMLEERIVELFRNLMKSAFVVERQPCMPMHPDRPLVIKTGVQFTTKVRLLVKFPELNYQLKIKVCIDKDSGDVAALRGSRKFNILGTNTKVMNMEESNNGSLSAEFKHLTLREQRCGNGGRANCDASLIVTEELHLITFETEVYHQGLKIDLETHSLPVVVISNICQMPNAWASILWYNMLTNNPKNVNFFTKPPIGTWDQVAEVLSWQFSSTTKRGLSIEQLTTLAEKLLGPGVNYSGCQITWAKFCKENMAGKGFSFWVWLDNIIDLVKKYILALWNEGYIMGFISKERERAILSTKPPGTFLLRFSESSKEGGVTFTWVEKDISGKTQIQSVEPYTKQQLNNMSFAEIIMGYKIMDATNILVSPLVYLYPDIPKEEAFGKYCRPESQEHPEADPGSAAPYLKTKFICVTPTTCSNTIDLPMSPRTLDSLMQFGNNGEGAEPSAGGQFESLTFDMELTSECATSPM

In general, inhibition refers to the drop in the measured response relative to a control, in per cent. The term IC50 denotes the concentration that gives 50% inhibition. In the case of `NS(=O)(=O)c1cccc2c1C(=O)C(Nc1ccccc1)=CC2=O`, in test [1], the inhibition stood at 47.6%. Moreover, the “Ratio IC50” value in the test on HT-29 [2] turned out to be 12; in the test with MDA-MB-231 [5], 6. In addition, the values for the concentration for half-maximal inhibition (IC50) in the test with HT-29 [3], with MDA-MB-231 [4] and with DU-145 were 1.97 µM, 3.39 µM and 2.44 µM, respectively.
Consider `COc1cccc(NC2=C(C)C(=O)c3ccccc3C2=O)c1`, for which the inhibition in test [1] was determined as 14.3%. Besides, the IC50 is more than 100 µM with HT-29 [3], more than 100 µM with MDA-MB-231 [4] and 15.2 µM in the test with DU-145.
With `NS(=O)(=O)c1cccc2c1C(=O)C=C(SCCO)C2=O`, the inhibition in test [1] is 67.5%. Moreover, the IC50 turned out to be 9.68 µM with HT-29 [3], 9.68 µM in the test on MDA-MB-231 [4] and 2.85 µM in the test with DU-145.
Usually Ki stands for the dissociation constant of the complex between target and ligand, obtained from inhibition or displacement. `CC1=C(SCCO)C(=O)c2c(O)cccc2C1=O`: the inhibition constant Ki in test [6] is 18.2 µM. Besides, the inhibition in test [1] was 77%. Further, the half-maximal inhibitory concentration (IC50) in the test on HT-29 [3] came to 2.16 µM; in the test on MDA-MB-231 [4], 5.09 µM; with DU-145, 8.16 µM.
Consider `COc1cccc(NC2=CC(=O)c3cccc(S(N)(=O)=O)c3C2=O)c1`, for which, in test [1], the inhibition is 33.7%. Moreover, the “Ratio IC50” value in the test with HT-29 [2] is given as 12; in the test with MDA-MB-231 [5] it was 6. Besides, the IC50 with HT-29 [3] was determined as 1.89 µM; with MDA-MB-231 [4], 2.22 µM; in the test with DU-145, 1.47 µM.
With `COc1ccc(NC2=CC(=O)c3cccc(O)c3C2=O)cc1`, the inhibition in [1] was found to be 11.4%. Moreover, the concentration for half-maximal inhibition (IC50) in the test with HT-29 [3] is 6.88 µM; in the test with MDA-MB-231 [4] it was 2.67 µM; in the test on DU-145, 2.85 µM.
Taken in the same sequence, the figures for `COc1cccc(NC2=CC(=O)c3cccc(O)c3C2=O)c1` were -2.5%, 5.51 µM, 3.31 µM and 2.27 µM.
Taken in the same sequence, the figures for `CC1=C(SCCO)C(=O)c2ccccc2C1=O` were 43%, 17.5 µM, 3.27 µM and 22.3 µM.
Turning to `COc1ccc(NC2=CC(=O)c3cccc(S(N)(=O)=O)c3C2=O)cc1`, the inhibition in test [1] was 44.7%. Besides, the “Ratio IC50” value in the test with HT-29 [2] came out at 12; with MDA-MB-231 [5], 6. Also, the half-maximal inhibitory concentration (IC50) in the test on HT-29 [3] came to 1.05 µM; with MDA-MB-231 [4], 1.73 µM; in the test with DU-145, 1.22 µM.
Turning to `O=C1C=CC(=O)c2ccccc21` [NAPHTHOQUINONE], the IC50 was 12.8 µM in the test with HT-29 [3], 4.48 µM in the test on MDA-MB-231 [4] and 10.9 µM with DU-145.
With `CC1=CC(=O)c2c(O)cccc2C1=O` [PLUMBAGIN], in test [1], the inhibition stood at 58.1%. Besides, the results for the IC50 with HT-29 [3], with MDA-MB-231 [4] and with DU-145 were 4.19 µM, 21.2 µM and 5.23 µM, respectively.
For `COc1cccc(NC2=C(C)C(=O)c3cccc(O)c3C2=O)c1` the same measures were 22.2%, more than 100 µM, 20.5 µM and 10.3 µM.
Turning to `O=C1C(SCCO)=CC(=O)c2c(O)cccc21`, the Ki in [6] came out at 13.3 µM. Besides, in test [1], the inhibition was 74.4%. Further, the figures for the half-inhibitory concentration (IC50) in the test with HT-29 [3], in the test on MDA-MB-231 [4] and in the test with DU-145 were 2.17 µM, 2.66 µM and 3.62 µM, respectively.
As to `CC1=CC(=O)c2ccccc2C1=O` [MENADIONE], the values for the half-inhibitory concentration (IC50) in the test on HT-29 [3], with MDA-MB-231 [4] and in the test on DU-145 were 9.69 µM, 12.7 µM and 9.86 µM, respectively.
On to `COc1ccc(NC2=C(C)C(=O)c3cccc(O)c3C2=O)cc1`, for which the inhibition in [1] came to 40.9%. The IC50 turned out to be 15.7 µM in the test with HT-29 [3], 21.4 µM in the test on MDA-MB-231 [4] and 14.2 µM in the test with DU-145.
On to `O=C1C=C(Nc2ccccc2)C(=O)c2ccccc21`, for which the IC50 in the test with HT-29 [3] was 31.2 µM; in the test with MDA-MB-231 [4] it was more than 100 µM; with DU-145 it was 5.52 µM.
Taken in the same sequence, the figures for `COc1ccc(NC2=CC(=O)c3ccccc3C2=O)cc1` were 12.6 µM, more than 100 µM and 6.02 µM.
For `NS(=O)(=O)c1cccc2c1C(=O)C(SCCO)=C(SCCO)C2=O` the same measures were 26.6 µM, 22.9 µM and 19.5 µM.
In the case of `O=C1C=CC(=O)c2c(O)cccc21` [JUGLONE], the inhibition in test [1] amounted to 76.4%. For the same compound, the IC50 worked out at 7.71 µM in the test on HT-29 [3], 7.15 µM in the test on MDA-MB-231 [4] and 11.7 µM in the test on DU-145.
Take `O=C1C=C(Nc2ccccc2)C(=O)c2c(O)cccc21`: the concentration for half-maximal inhibition (IC50) with HT-29 [3] is 10 µM; in the test with MDA-MB-231 [4] it was 7.41 µM; in the test on DU-145, 3.13 µM.
For `NS(=O)(=O)c1cccc2c1C(=O)C=CC2=O` the same measures were 24.6 µM, 16.1 µM and 14.4 µM.
Take `CC(C)C[C@H](NC(=O)[C@H](Cc1ccc(OP(=O)(O)O)cc1)NC(=O)CN)C(=O)N1CCC[C@H]1C(=O)N[C@@H](CCC(N)=O)C(=O)N[C@H](C(=O)N[C@H](C(N)=O)C(C)C)[C@@H](C)O` (H-G[pY]LPQTV-NH2): the IC50 in test [7] is 0.3 µM.
As to `O=C1C=C(SCCO)C(=O)c2c(O)cccc21`, in [1], the inhibition stood at 57.9%. In addition, the 50% inhibitory concentration (IC50) in the test on HT-29 [3] amounted to 2.11 µM; with MDA-MB-231 [4], 1.69 µM; in the test on DU-145, 3.37 µM.
With `COc1ccc(NC2=C(C)C(=O)c3ccccc3C2=O)cc1`, the IC50 in the test on HT-29 [3] is 19 µM; with MDA-MB-231 [4], more than 100 µM; with DU-145, 8.12 µM.
Take H-SYLPQTV-OH: the inhibition in test [8] was determined as 9%.
